One molecule from ChEMBL document CHEMBL4376814, “Novel cyclin-dependent kinase 9 (CDK9) inhibitor with suppression of cancer stemness activity against non-small-cell lung cancer” (Eur J Med Chem, 2019) can be followed below.

Each structure is given as a SMILES string. The source made the active and inactive calls. No cut-off for these calls is given here.

In experiment [1] the target is Tyrosine-protein kinase receptor TYRO3 (Homo sapiens) (UniProt Q06418). Briefly: Inhibition of human RSE (451 to end residues) at 1 uM using KVEKIGEGTYGVVYK as substrate measured after 40 mins in presence of [gamma33P]ATP by scintillation counting method relative to control. The method, boiled down: (§1)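 Percent inhibition of kinase activity at a single compound concentration, measured by the outsourced Eurofins KinaseProfiler panel. Values are the mean of two independent experiments.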

The test system of the next experiment is U-937. Description: Antiproliferative activity against human U937 cells assessed as inhibition of cell viability after 72 hrs by CCK-8 assay. The following applies: U-937, 72 h. The class given is functional, cell-based. The procedure, abridged: (§2)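 Cells kept at 37 °C, 5% CO2 in DMEM or RPMI-1640 with 10% FBS and 1% penicillin/streptomycin, then seeded at 3000 cells/well (adherent) or 10,000 cells/well (suspension). Exposed to a range of concentrations for 72 h. CCK-8 added for 1-4 h before reading A450. […] Three independent experiments.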

Experiment [2] deals with Focal adhesion kinase 1 (Homo sapiens) (UniProt Q05397). Description: Inhibition of recombinant human FAK (411 to 686 residues) at 1 uM using EEEEYEEEEEEYYIIEEEEEEYEEEEEEYYEEEEEEKKKK as substrate measured after 40 mins in presence of [gamma33P]ATP by scintillation counting method relative to control.
Experiment [3] deals with Mitogen-activated protein kinase kinase kinase 20 (Homo sapiens) (UniProt Q9NYL2). Description: Inhibition of recombinant full-length human ZAK at 1 uM using MBP as substrate measured after 40 mins in presence of [gamma33P]ATP by scintillation counting method relative to control.
The target in experiment [4] is Casein kinase II subunit alpha' (Homo sapiens) (UniProt P19784). Description: Inhibition of full length recombinant human CK2alpha2 at 1 uM using RRRDDDSDDD as substrate measured after 40 mins in presence of [gamma33P]ATP by scintillation counting method relative to control.
The target of experiment [5] is Interferon-induced, double-stranded RNA-activated protein kinase (Homo sapiens) (UniProt P19525). Briefly: Inhibition of recombinant human PKR (252 to end residues) at 1 uM using RSRSRSRSRSRSRSR as substrate measured after 40 mins in presence of [gamma33P]ATP by scintillation counting method relative to control. The method, boiled down:
(§3)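 Single-point inhibition at 1 µM was measured in the Eurofins KinaseProfiler panel. Values are the mean of two independent experiments.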

Experiment [6] has as its system A549. Briefly: Downregulation of SOX2 in human A549 cells at 0.25 to 1 uM by Western blot analysis. In kind it is functional, cell-based.
For experiment [7], the target named is Inhibitor of nuclear factor kappa-B kinase subunit epsilon (Homo sapiens) (UniProt Q14164). Description: Inhibition of recombinant full-length human IKKepsilon at 1 uM using casein as substrate measured after 40 mins in presence of [gamma33P]ATP by scintillation counting method relative to control.
In the next experiment the test system is Jurkat. Briefly: Antiproliferative activity against human Jurkat cells assessed as inhibition of cell viability after 72 hrs by CCK-8 assay. In kind it is functional, cell-based. The procedure, abridged: as §2
Experiment [8] concerns NCI-H1299. Briefly: Antitumour activity against human H1299 cells xenografted in Balb/c mouse assessed as effect on CDK9 level at 20 to 80 mg/kg, po administered for 3 weeks by […] based light microscopic analysis. The class given is functional, organism-based. The procedure, abridged:
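Tumours came from the H1299 oral-dosing xenograft run for 3 weeks. Formalin-fixed, paraffin-embedded 5-µm sections were deparaffinized and rehydrated. Primary antibodies (CDK9, cyclin T1, p-Rb Ser780, RNAPII CTD Ser5, Oct4) used at 1:100 overnight at 4 °C. Biotinylated secondary for 1 h at room temperature, then ABC-peroxidase/DAB, hematoxylin counterstain and light microscopy.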

In experiment [9] the test system is Serine/threonine-protein kinase Chk2 (Homo sapiens), O96017 [R145W]. Description: Inhibition of recombinant human CHK2 R145W mutant (5 to end residues) at 1 uM using KKKVSRSGLYRSPSMPENLNRPR as substrate measured after 40 mins in presence of [gamma33P]ATP by scintillation counting method relative to control. The procedure, abridged: as §3
The subject of experiment [10] is A549. Description: Induction of apoptosis in human A549 cells assessed as early apoptotic cells at 0.25 uM after 48 hrs by AnnexinV-FITC/PI staining-based flow cytometric analysis (reference value: 2.91%). The class given is functional.
Experiment [11] deals with NCI-H1299. Briefly: Down regulation CDK9 expression in human H1299 cells at 0.25 to 1 uM after 24 hrs by Western blot analysis. The class given is functional, cell-based. The procedure, abridged: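 A549 and H1299 cells treated for 24 h with serial dilutions alongside a DMSO control. Protein extracts resolved and immunoblotted.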
For a further experiment, the system named is SiHa. Briefly: Antiproliferative activity against human SiHa cells assessed as inhibition of cell viability after 72 hrs by CCK-8 assay. In kind it is functional, cell-based. The procedure, abridged: as §2
For experiment [12], the target named is CDK9/cyclin T1 (Homo sapiens) (UniProt O60563+P50750). Description: Inhibition of recombinant full-length human CDK9/cyclinT1 at 1 uM using KTFCGTPEYLAPEVRREPRILSEEEQEMFRDFDYIADWC peptide as substrate measured after 40 mins in presence of [gamma33P]ATP by scintillation counting method relative to control. In kind it is protein-complex assay. The method, boiled down:
as §1

The target in experiment [13] is Bone morphogenetic protein receptor type-1B (Homo sapiens) (UniProt O00238). Briefly: Inhibition of recombinant human ALK6 (148 to end residues) at 1 uM using casein as substrate measured after 40 mins in presence of [gamma33P]ATP by scintillation counting method relative to control.
Experiment [14] deals with Phosphatidylinositol 4-phosphate 5-kinase type-1 alpha (Homo sapiens) (UniProt Q99755). Briefly: Inhibition of recombinant full-length human PIP5K1alpha at 1 uM using phosphatidylinositol 4-phosphate as substrate measured after 40 mins by HTRF assay relative to control.
In experiment [15] the test system is A549. Description: Downregulation of KLF4 in human A549 cells at 0.25 to 1 uM by Western blot analysis. In kind it is functional, cell-based.
Another experiment concerns HepG2. Briefly: Antiproliferative activity against human HepG2 cells assessed as inhibition of cell viability at 10 uM after 72 hrs by CCK-8 assay relative to control. In kind it is functional. The settings on record: HepG2, 72 h. The procedure, abridged:
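Single-concentration viability screen using CCK-8. Cells were seeded at 3000/well and treated for 72 h. A450 read after 1-4 h with reagent. Percent inhibition calculated against untreated control and blank wells as (Ac−As)/(Ac−Ab)×100%.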

For experiment [16], the target named is Protein kinase C alpha type (Homo sapiens) (UniProt P17252). Description: Inhibition of recombinant full-length human PKCalpha at 1 uM using histone H1 as substrate measured after 40 mins in presence of [gamma33P]ATP by scintillation counting method relative to control.
Experiment [17] concerns the target Receptor tyrosine-protein kinase erbB-4 (Homo sapiens) (UniProt Q15303). Description: Inhibition of recombinant human ErbB4 (706 to 991 residues) at 1 uM using poly(Glu, Tyr) 4:1 as substrate measured after 40 mins in presence of [gamma33P]ATP by scintillation counting method relative to control.

Chain of Bone morphogenetic protein receptor type-1B (Homo sapiens) (O00238 whole entry): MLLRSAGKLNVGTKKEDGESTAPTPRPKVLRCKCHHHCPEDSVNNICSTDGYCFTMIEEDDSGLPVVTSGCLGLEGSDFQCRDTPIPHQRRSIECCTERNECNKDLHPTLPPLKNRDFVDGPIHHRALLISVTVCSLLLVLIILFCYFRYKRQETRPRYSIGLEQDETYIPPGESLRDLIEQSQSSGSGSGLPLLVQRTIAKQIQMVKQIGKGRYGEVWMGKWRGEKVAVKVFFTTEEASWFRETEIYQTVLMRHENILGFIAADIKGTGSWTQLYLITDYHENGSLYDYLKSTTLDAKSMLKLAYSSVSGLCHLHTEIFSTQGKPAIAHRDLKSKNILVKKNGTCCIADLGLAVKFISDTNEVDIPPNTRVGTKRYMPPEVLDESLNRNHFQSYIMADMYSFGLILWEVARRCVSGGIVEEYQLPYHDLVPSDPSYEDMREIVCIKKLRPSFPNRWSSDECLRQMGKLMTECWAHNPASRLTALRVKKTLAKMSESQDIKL
Chain of Focal adhesion kinase 1 (Homo sapiens) (Q05397 2-1052 limits assumed): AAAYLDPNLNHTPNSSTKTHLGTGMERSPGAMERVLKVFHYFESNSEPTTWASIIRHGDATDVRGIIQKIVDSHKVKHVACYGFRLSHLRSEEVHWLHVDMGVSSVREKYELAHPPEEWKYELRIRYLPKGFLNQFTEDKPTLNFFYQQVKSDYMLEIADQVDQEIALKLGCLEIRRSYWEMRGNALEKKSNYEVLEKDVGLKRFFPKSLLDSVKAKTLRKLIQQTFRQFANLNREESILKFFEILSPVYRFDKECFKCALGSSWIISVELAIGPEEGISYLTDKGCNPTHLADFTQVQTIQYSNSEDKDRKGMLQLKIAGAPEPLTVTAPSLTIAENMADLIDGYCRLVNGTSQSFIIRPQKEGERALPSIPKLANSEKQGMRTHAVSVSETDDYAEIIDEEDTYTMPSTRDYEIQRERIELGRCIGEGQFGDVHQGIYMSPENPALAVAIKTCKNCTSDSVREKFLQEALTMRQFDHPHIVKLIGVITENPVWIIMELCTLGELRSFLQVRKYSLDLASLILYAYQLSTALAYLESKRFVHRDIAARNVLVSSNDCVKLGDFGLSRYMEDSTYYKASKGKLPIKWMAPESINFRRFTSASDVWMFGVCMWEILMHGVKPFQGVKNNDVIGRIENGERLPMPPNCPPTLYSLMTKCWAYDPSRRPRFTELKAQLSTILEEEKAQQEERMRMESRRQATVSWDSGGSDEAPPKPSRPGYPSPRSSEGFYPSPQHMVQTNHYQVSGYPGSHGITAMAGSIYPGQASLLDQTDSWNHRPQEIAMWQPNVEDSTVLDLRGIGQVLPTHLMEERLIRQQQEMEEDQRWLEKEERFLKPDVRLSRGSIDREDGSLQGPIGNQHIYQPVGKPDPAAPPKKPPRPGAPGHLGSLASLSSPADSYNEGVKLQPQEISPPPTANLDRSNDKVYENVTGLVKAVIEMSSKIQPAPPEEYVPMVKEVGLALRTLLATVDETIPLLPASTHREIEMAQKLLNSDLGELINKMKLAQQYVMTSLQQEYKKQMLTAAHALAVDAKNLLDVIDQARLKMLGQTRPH
Chain of Phosphatidylinositol 4-phosphate 5-kinase type-1 alpha (Homo sapiens) (Q99755 whole entry): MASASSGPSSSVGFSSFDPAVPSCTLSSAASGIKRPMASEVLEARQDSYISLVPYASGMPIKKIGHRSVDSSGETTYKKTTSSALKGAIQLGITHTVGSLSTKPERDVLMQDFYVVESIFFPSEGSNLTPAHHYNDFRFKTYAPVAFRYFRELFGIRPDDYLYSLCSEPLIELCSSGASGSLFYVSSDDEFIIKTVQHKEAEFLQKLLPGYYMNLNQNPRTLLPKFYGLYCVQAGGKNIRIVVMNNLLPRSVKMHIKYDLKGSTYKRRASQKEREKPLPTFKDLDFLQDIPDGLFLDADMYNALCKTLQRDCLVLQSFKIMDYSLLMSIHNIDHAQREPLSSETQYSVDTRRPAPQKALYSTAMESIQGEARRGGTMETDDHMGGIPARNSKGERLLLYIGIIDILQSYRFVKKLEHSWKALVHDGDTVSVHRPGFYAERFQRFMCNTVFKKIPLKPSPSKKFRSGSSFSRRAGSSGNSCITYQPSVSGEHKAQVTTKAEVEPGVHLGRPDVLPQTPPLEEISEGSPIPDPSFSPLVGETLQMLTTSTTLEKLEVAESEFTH
Chain of Tyrosine-protein kinase receptor TYRO3 (Homo sapiens) (Q06418 whole entry): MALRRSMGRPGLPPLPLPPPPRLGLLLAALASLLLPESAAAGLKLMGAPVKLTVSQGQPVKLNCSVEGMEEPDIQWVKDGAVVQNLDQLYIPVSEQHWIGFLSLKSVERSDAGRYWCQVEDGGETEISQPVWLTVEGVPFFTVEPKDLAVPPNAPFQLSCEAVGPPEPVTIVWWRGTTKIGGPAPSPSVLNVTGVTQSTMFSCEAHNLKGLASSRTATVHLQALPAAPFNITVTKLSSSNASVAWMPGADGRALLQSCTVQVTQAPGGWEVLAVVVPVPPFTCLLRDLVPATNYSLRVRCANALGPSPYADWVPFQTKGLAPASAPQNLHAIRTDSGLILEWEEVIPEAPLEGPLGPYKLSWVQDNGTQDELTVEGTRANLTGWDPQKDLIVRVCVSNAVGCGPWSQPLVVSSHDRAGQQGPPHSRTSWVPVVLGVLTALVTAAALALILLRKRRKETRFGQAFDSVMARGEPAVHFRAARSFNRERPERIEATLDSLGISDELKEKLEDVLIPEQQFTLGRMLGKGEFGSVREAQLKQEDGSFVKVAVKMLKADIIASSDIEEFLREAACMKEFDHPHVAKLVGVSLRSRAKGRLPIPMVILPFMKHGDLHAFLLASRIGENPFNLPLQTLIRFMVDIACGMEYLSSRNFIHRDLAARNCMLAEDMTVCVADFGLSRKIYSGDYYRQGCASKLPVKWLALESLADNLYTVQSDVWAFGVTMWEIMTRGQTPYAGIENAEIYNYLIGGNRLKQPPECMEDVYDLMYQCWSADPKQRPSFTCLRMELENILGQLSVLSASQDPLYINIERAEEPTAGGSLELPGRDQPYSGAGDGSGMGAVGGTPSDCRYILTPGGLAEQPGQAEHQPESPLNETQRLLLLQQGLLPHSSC
Chain of Mitogen-activated protein kinase kinase kinase 20 (Homo sapiens) (Q9NYL2 2-800 limits assumed): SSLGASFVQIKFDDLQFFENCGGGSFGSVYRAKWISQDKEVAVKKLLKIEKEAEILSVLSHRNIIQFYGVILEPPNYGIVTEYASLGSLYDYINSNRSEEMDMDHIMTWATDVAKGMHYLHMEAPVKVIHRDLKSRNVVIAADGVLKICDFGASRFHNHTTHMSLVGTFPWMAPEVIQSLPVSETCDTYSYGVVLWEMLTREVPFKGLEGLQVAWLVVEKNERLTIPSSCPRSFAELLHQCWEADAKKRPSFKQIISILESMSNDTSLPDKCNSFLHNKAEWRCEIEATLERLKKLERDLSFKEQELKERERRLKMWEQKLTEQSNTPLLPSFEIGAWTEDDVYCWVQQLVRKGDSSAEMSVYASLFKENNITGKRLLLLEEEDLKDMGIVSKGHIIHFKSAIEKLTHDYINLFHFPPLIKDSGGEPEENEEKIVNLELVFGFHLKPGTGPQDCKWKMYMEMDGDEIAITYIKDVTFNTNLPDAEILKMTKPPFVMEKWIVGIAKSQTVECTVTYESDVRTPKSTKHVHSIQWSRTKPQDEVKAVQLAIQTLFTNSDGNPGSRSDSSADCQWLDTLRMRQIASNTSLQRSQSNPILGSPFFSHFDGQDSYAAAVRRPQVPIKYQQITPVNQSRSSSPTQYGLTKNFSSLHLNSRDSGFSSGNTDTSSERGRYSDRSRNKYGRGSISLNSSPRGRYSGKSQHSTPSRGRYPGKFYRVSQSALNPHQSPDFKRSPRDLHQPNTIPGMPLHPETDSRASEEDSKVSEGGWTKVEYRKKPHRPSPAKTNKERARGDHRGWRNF
Chain of Casein kinase II subunit alpha' (Homo sapiens) (P19784 whole entry, looked up): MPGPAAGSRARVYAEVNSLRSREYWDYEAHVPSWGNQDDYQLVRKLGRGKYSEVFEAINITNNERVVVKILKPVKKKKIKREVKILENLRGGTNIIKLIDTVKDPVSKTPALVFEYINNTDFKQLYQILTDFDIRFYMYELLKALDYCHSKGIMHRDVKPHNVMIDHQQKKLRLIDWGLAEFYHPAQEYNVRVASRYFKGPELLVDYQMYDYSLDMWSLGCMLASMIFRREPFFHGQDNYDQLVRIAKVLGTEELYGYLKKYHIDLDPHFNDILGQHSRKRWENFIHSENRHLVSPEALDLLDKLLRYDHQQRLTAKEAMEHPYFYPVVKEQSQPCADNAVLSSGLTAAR
Chain of Serine/threonine-protein kinase Chk2 (Homo sapiens), O96017 [R145W] (O96017 whole entry R145W): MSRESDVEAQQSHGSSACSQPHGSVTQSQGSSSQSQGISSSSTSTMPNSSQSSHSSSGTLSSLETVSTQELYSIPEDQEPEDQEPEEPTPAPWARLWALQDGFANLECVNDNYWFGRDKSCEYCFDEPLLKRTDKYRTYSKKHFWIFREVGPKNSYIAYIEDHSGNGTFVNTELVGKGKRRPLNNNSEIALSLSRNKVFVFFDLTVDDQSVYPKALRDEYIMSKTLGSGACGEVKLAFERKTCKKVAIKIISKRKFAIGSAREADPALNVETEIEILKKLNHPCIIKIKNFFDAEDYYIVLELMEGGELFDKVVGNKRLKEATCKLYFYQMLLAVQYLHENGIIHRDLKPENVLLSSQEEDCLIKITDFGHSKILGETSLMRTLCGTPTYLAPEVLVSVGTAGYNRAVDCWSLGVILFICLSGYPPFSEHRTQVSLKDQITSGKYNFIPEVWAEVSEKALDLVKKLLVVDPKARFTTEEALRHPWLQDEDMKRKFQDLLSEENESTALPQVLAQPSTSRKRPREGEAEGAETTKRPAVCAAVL

Regarding `CN(C)C(=O)c1cc2cnc(Nc3ccc(NC(=O)CCCCCCCN=C=S)cc3)nc2n1C1CCCC1`, the inhibition is 26% in experiment [1]; 22% in experiment [2]; 86% in experiment [3]; -4% in [4]; 11% in [5]; -4% in experiment [7]. Also, the inhibition was 52% in [9]; 98% in experiment [12]; -1% in experiment [13]; 30% in experiment [14]; 68% in [16]; 24% in experiment [17]. Moreover, the results for the IC50 with U-937, with Jurkat and with SiHa were 1990 nM, 3430 nM and 1810 nM, respectively. Further, the result in the experiment with A549 [6] and with A549 [15] was Active. For the same molecule, the result in the experiment with NCI-H1299 [8] and in the experiment with NCI-H1299 [11] was inactive. Moreover, the Activity in the experiment with A549 [10] was 1.76%. Further, in the experiment with HepG2, the inhibition at 10 µM amounted to 76%.
